# Rows were chosen to be rich in hits. Some 4.8% of all compounds tested hit in one or more screens of this group.
# Mdm2 MdmX PPI = inhibitors of human Mdm2-MdmX association, primary screen, cell-based, luminescence, split luciferase, SaOS-2, uHTS; AID 485346, 2010; Protein Mdm4 (Homo sapiens) + E3 ubiquitin-protein ligase Mdm2 (Homo sapiens), …; 330,000 compounds, 3% hits; SaOS-2 split-luciferase Mdm2/MdmX complementation; inhibition, % at 8 µM;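 active = inhibition of at least 50% at 8 µM in the primary screen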
# Target sequence (O15151 whole entry, looked up): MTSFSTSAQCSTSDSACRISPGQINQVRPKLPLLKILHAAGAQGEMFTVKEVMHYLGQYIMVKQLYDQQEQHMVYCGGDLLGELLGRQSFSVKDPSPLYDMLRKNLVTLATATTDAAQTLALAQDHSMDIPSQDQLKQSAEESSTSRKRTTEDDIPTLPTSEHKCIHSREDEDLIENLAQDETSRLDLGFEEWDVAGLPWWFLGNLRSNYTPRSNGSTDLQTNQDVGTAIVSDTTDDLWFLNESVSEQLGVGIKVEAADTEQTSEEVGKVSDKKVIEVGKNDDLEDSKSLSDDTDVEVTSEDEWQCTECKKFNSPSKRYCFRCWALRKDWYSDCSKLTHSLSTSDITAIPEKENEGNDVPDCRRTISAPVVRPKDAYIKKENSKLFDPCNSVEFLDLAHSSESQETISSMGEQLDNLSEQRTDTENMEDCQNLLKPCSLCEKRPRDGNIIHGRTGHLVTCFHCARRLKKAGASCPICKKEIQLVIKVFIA
# Target sequence (Q00987 whole entry, looked up): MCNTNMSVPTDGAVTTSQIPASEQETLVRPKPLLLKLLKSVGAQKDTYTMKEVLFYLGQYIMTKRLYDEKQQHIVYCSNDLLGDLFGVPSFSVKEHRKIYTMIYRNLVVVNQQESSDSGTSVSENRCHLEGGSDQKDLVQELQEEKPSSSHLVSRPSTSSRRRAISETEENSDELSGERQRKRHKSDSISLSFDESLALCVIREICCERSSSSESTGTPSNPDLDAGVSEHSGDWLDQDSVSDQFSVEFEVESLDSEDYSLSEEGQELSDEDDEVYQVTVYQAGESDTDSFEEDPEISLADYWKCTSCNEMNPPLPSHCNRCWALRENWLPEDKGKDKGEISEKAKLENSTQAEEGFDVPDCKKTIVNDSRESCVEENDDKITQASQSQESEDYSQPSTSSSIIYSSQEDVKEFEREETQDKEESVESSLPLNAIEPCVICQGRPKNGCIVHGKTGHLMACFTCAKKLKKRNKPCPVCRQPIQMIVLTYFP
# CSC inhib = cancer stem cell viability inhibitors, primary screen, luminescence; cancer stem cell-like cells viability; inhibition, % at 7.5 µM; 300,000 compounds, 1.1% hits; in the data active = inhibition above about 75%; tested in HMLE shEcad cells
# Beta cell apopt = inhibitors of cytokine-induced beta cell apoptosis, primary screen, luminescence; protection from apoptosis, % (test concentration not listed); INS-1E cytokine-induced death, ATP luminescence, 48 h; percent of positive-control rescue, neutral wells zero; AID 435005, 2010; 300,000 compounds, 0.8% hits;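 active = Every replicate reaches about 75%, or at least half do and their mean reaches it too, limit read from the data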;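 note: higher means more ATP so stronger rescue from cytokine killing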
# XBP1 UPR activ = activators of adaptive XBP1 UPR arm, primary screen, cell-based, CHO-XBP1 luciferase reporter, luminescence, uHTS; AID 463104, 2010; activation, % at 20 µM; IRE1-XBP1 UPR activation; percent of tunicamycin response, DMSO as zero; 330,000 compounds, 0.33% hits;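 active = versus positive control, 20 µM dose yields 30% or more activation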
#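 Material: CHO-XBP1 cells stably carrying IRE1-XBP1-driven luciferase reporter | Medium: F12 with 10% serum | Compound dosing: 20 µM single concentration, DMSO 1% | Incubation: Overnight seeding at 37 °C, 6 h compound treatment at 37 °C | Detection: Steady-Glo luminescence read | Read-out basis: % activation of reporter signal versus tunicamycin and DMSO controls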
# SKKanGAS inh = S. pyogenes SKKanGAS growth inhibitors in kanamycin, primary screen, streptokinase expression inhibitor project, SKKanGAS strain, BacTiter-Glo luminescence; 6 h; inhibition, % at 7.5 µM; 300,000 compounds, 1.3% hits;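 active = mean replicate score, as percent of positive control median, at least 50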;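 note: strain carries kanamycin resistance gene driven by streptokinase promoter and grows in 40 µg/ml kanamycin; loss of luminescence reflects streptokinase promoter inhibition or plain growth inhibition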
# UPR CHOP act = activators of apoptotic CHOP UPR arm, primary screen, cell-based, CHO-CHOP luciferase reporter, luminescence, uHTS | 330,000 compounds, 0.34% hits | UPR activation; percent of tunicamycin response over DMSO baseline | activation, % at 10 µM | AID 449763, 2010;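 active = at 10 µM dose, activation of 40% or more, normalized to positive control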
#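 Dosing – one dose, 10 µM in 0.5% DMSO · System – CHO-CHOP cells, stable luciferase reporter of PERK-eIF2a-CHOP signalling · Input – 500 cells/well · Control set – tunicamycin 10 µg/mL final as positive, DMSO-only wells as negative · Timing – 6 h compound treatment, 37 °C · Measure – % activation vs tunicamycin · Technique – luminescence read with Steady-Glo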
# Mdm2 MdmX conf = Mdm2-MdmX complex disruptors, retested hits, confirmation, luminescence, single concentration; inhibition, % at 8 µM; shares compounds with Mdm2 MdmX PPI; 10,000 compounds, 55% hits; Mdm2-MdmX binding, luminescent assay; in the data active = inhibition above about 40%
# FLuc counter = full-length luciferase signal inhibition, confirmation, counter-screen for Mdm2/MdmX interaction inhibitor project, cell-based, single concentration, SaOS-2 | 6,200 compounds, 77% hits | inhibition, % at 8 µM | SaOS-2 full-length luciferase counterscreen, luminescence | AID 504607, 2011 | shares compounds with Mdm2 MdmX PPI;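 active = mean inhibition at 8 µM reaching about 37%, which flags the compound as non-specific, limit read from the data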;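 note: p53-null SaOS-2 cells with luciferase driven by a doxycycline-inducible promoter; compound on cells about two nights before reading with doxycycline added after day one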
# A number is an active result; – = inactive; · = no result shown.
SMILES,Mdm2 MdmX PPI,CSC inhib,Beta cell apopt,XBP1 UPR activ,SKKanGAS inh,UPR CHOP act,Mdm2 MdmX conf,FLuc counter
CCCC(=O)NC(c1ccc(OC)cc1)c1ccc2cccnc2c1O (stereo unspecified),82,119,97,–,–,–,78,50
COc1ccccc1C(CC(=O)Nc1ccc(C)c(C)c1)c1ccc(OC(C)C)cc1 (stereo unspecified),–,·,–,–,–,–,·,·
O=C(CSc1nncn1-c1ccccc1)Nc1ccc(F)cc1F,–,–,·,–,–,–,·,·
COc1ccccc1NC(=O)C1CCCN1C(=O)Nc1ccc(F)cc1 (stereo unspecified),–,–,–,–,–,–,·,·
Cc1ccc(-c2nc3sc(C(N)=O)c(N)c3c3c2CCCC3)cc1,–,–,–,–,–,–,·,·
CCCCNC(=S)N/N=C/c1cccc(OCC)c1O,–,–,–,–,–,–,·,·
O=C(CCS(=O)(=O)c1ccc(F)cc1)Nc1nc(-c2ccccn2)cs1,69,–,–,–,–,–,43,39
CCC(C)C1/C=C\CC(NC(=O)OCC2c3ccccc3-c3ccccc32)CC(=O)N1Cc1ccccc1 (stereo unspecified),–,·,·,–,·,–,·,·
COc1ccc(CSc2ccc(-c3nc4ccccn4c3NCc3ccccc3)cc2OC)cc1,–,–,–,–,–,–,·,·
CCC(=O)Nc1cccc(C(=O)OC)c1,–,–,–,–,–,–,·,·
CC(C)c1cccc(C(C)C)c1OC(=O)[C@H]1OC(c2ccc(Br)cc2)=C[C@@H]1c1ccc(Br)cc1,60.6,111.1,–,–,·,–,–,·
Cc1ccc(N2CCN(S(=O)(=O)c3ccc4c(c3)n(C)c(=O)c(=O)n4C)CC2C)cc1 (stereo unspecified),–,–,–,–,–,–,·,·
Cc1[nH]c(C)c(S(=O)(=O)NCc2ccco2)c1C(=O)N1CCCCC1,–,–,–,–,–,–,·,·
COc1ccc(-c2ccc(C#N)c(SCC(=O)NCCc3ccccc3)n2)cc1OC,–,–,–,–,·,–,·,·
O=C(Cc1ccccc1F)Nc1nc(-c2ccc(F)c(F)c2)cs1,–,–,–,–,–,–,·,·
COc1ccc(C2=NN(C(=O)c3ccco3)C(c3cc4ccccc4nc3Cl)C2)cc1 (stereo unspecified),82,–,–,–,–,–,–,·
COc1ccc(/C=N/NC(=O)c2cccnc2)cc1COc1ccc([N+](=O)[O-])c(C)c1,52,–,–,–,–,–,55,48
COc1ccc(-n2nc3c(N4CCC(C(=O)NCc5cccc(C)c5)CC4)nnc(C)c3c2C)cc1,99.4,–,–,–,–,–,44.6,47.8
COc1cc(NC(=O)c2cccc3c2C(=O)N(C2CCCCC2)C3)cc(OC)c1OC,78,–,–,–,–,–,43,61
CN(C)c1ccc(/C=C2\C(=N)N3N=C(CC(=O)N4CCCCC4)SC3=NC2=O)cc1,–,–,–,–,–,–,·,·
O=C(Nc1ccc(O)c(C(=O)O)c1)Oc1ccccc1,–,–,–,–,–,–,·,·
C=CCn1c(C)cc(C(=O)COC(=O)c2ccc(N)c([N+](=O)[O-])c2)c1C,–,–,–,–,–,–,·,·
CC(=O)Oc1ccc(N2C(=O)c3cccc4c([N+](=O)[O-])ccc(c34)C2=O)cc1,70,–,·,–,–,–,–,·
